In ChEMBL document CHEMBL1122194, “Prodrugs of L-cysteine as liver-protective agents. 2(RS)-Methylthiazolidine-4(R)-carboxylic acid, a latent cysteine” (J Med Chem, 1982):

How the values were obtained:
Mus musculus [1] = organism: Mus musculus; experiment: Tested for Protection from Acetaminophen-Induced Liver Necrosis in Mice, Number of animals(mice) with grade 4+ liver necrosis was determined after 48 hr
Mus musculus [2] = organism: Mus musculus; experiment: Tested for Protection from Acetaminophen-Induced Liver Necrosis in Mice, Number of animals(mice) with liver necrosis was determined after 0 hour; format: functional
Mus musculus [3] = organism: Mus musculus; experiment: Tested for Protection from Acetaminophen-Induced Liver Necrosis in Mice (18 animals) and the deaths were observed after the 48 hours due to liver necrosis; Death due to hemorrhagic necrosis of the liver; format: functional
How it was run: (§1)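 Male Swiss-Webster mice (18–33 g) were randomized and given acetaminophen 750 mg/kg. Protective agents or saline followed 30 min later. Deaths were counted over 48 h with food and water ad libitum, then survivors were killed by cervical dislocation. Livers were formalin-fixed and sectioned, stained with H&E and Gomori reticulum stain, and necrosis was graded 0 to 4+ by Mitchell criteria. Counts pooled up to two independent experiments.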

Mus musculus [4] = organism: Mus musculus; experiment: Tested for Protection from Acetaminophen-Induced Liver Necrosis in Mice, Number of animals(mice) with grade 3+ liver necrosis was determined after 48 hours
Mus musculus [5] = organism: Mus musculus; experiment: Tested for Protection from Acetaminophen-Induced Liver Necrosis in Mice, Number of animals(mice) with grade 2+ liver necrosis was determined after 48 hours
Mus musculus [6] = organism: Mus musculus; experiment: Tested for Protection from Acetaminophen-Induced Liver Necrosis in Mice (in 10 animals) and the deaths were observed after the 48 hours due to liver necrosis; format: functional
How it was run: as §1

Mus musculus [7] = organism: Mus musculus; experiment: Tested for 17 animals(mice) and the deaths were observed after the 48 hours due to liver necrosis; format: functional
How it was run: as §1

Mus musculus [8] = organism: Mus musculus; experiment: Tested for Protection from Acetaminophen-Induced Liver Necrosis in Mice, Number of animals(mice) with liver necrosis was determined after 1 hr; format: functional
Mus musculus [9] = organism: Mus musculus; experiment: Tested for Protection from Acetaminophen-Induced Liver Necrosis in Mice (in 18 animals) and the deaths were observed after the 48 hours due to liver necrosis; format: functional
How it was run: as §1

Mus musculus [10] = organism: Mus musculus; experiment: Tested for Protection from Acetaminophen-Induced Liver Necrosis in Mice (in 17 animals) and the deaths were observed after the 48 hours due to liver necrosis; format: functional
How it was run: as §1

[11] = Lethal dose after intraperitoneal administration in mice was determined; format: toxicity, organism-based; conditions: mouse, in vivo, ip
Mus musculus [12] = organism: Mus musculus; experiment: Tested for Protection from Acetaminophen-Induced Liver Necrosis in Mice, necrosis was determined after 3 hour; format: functional
Mus musculus [13] = organism: Mus musculus; experiment: Tested for 10 animals(mice) and the deaths were observed after the 48 hours due to liver necrosis; format: functional
How it was run: as §1

Structure (SMILES) | No. of animals with grade 4+ liver necrosis (Mus musculus [1]) | No. of animals with liver necrosis (Mus musculus [2]) | No. of animals with grade 3+ liver necrosis (Mus musculus [4]) | further results
CC(=O)Nc1ccc(O)cc1.CC1N[C@H](C(=O)O)CS1 | 1 | 17 |  | Deaths (Mus musculus [3]): 1
CC(=O)Nc1ccc(O)cc1.O=C(O)C1CSCN1 | 2 | 1 | 4 | No. of animals with grade 2+ liver necrosis (Mus musculus [5]): 1; Deaths (Mus musculus [6]): 4
CC1N[C@H](C(=O)O)CS1 (some centres not stated) |  | 17 |  | Deaths (Mus musculus [7]): 0
CC(=O)N[C@@H](CS)C(=O)O.CC(=O)Nc1ccc(O)cc1 | 1 | 13 | 1 | No. of animals with liver necrosis (Mus musculus [8]): 3; Deaths (Mus musculus [9]): 1
CC(=O)Nc1ccc(O)cc1 [ACETAMINOPHEN] | 8 | 1 | 7 | No. of animals with grade 2+ liver necrosis (Mus musculus [5]): 1; Deaths (Mus musculus [10]): 11
CC(=O)N[C@@H](CS)C(=O)O [ACETYLCYSTEINE] |  | 15 |  | Deaths (Mus musculus [7]): 0; No. of animals with liver necrosis (Mus musculus [8]): 2
O=C(O)C1CSCN1 (configuration not stated) [TIMONACIC] |  | 9 |  | LD50 [11]: 164 mg/kg; No. of animals with liver necrosis (Mus musculus [12]): 1; Deaths (Mus musculus [13]): 3
